Assay results from ChEMBL document CHEMBL3627671, “Novel derivatives of nitro-substituted salicylic acids: Synthesis, antimicrobial activity and cytotoxicity” (Bioorg Med Chem, 2015).
In brackets after ≈: the same amount, converted by molar mass.

What was measured:
[1] = system: Mycobacterium tuberculosis; test: Antimycobacterial activity against Mycobacterium tuberculosis H37Rv 331/88 after 14 days; format: functional; conditions: H37Rv 331/88, 336 h
[2] = system: Mycobacterium tuberculosis; test: Antimycobacterial activity against Mycobacterium tuberculosis H37Rv 331/88 after 21 days; format: functional; conditions: H37Rv 331/88, 504 h
[3] = system: Mycobacterium avium; test: Antimycobacterial activity against Mycobacterium avium 330/80 after 14 days; format: functional; conditions: 330/80, 336 h
[4] = system: Mycobacterium avium; test: Antimycobacterial activity against Mycobacterium avium 330/80 after 21 days; format: functional; conditions: 330/80, 504 h
[5] = system: Mycobacterium kansasii; test: Antimycobacterial activity against Mycobacterium kansasii 235/80 after 7 days; format: functional; conditions: 235/80, 168 h
Procedure, shortened: (§1)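 Šula's semisynthetic medium micromethod at 37 °C, read after 7, 14 and 21 days. The 1.0 McFarland suspension was diluted 10^-4. MIC determined. 6509/96 is a clinical isolate.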

[6] = system: Mycobacterium kansasii; test: Antimycobacterial activity against Mycobacterium kansasii 235/80 after 14 days; format: functional; conditions: 235/80, 336 h; procedure, shortened: as §1
[7] = system: Mycobacterium kansasii; test: Antimycobacterial activity against Mycobacterium kansasii 235/80 after 21 days; format: functional; conditions: 235/80, 504 h; procedure, shortened: as §1
[8] = system: Mycobacterium kansasii; test: Antimycobacterial activity against Mycobacterium kansasii 6509/96 after 7 days; format: functional; conditions: 6509/96, 168 h; procedure, shortened: as §1
[9] = system: Mycobacterium kansasii; test: Antimycobacterial activity against Mycobacterium kansasii 6509/96 after 14 days; format: functional; conditions: 6509/96, 336 h; procedure, shortened: as §1
[10] = system: Mycobacterium kansasii; test: Antimycobacterial activity against Mycobacterium kansasii 6509/96 after 21 days; format: functional; conditions: 6509/96, 504 h; procedure, shortened: as §1
[11] = system: Staphylococcus aureus; test: Antibacterial activity against Staphylococcus aureus CCM 4516/08 after 24 hrs by microdilution broth method; format: functional; conditions: CCM 4516/08, 24 h
[12] = system: Staphylococcus aureus; test: Antibacterial activity against Staphylococcus aureus CCM 4516/08 after 48 hrs by microdilution broth method; format: functional; conditions: CCM 4516/08, 48 h
[13] = system: Staphylococcus aureus; test: Antibacterial activity against methicillin-resistant Staphylococcus aureus H 5996/08 after 24 hrs by microdilution broth method; format: functional; conditions: H 5996/08, 24 h
[14] = system: Staphylococcus aureus; test: Antibacterial activity against methicillin-resistant Staphylococcus aureus H 5996/08 after 48 hrs by microdilution broth method; format: functional; conditions: H 5996/08, 48 h
[15] = system: Staphylococcus epidermidis; test: Antibacterial activity against Staphylococcus epidermidis H 6966/08 after 24 hrs by microdilution broth method; format: functional; conditions: H 6966/08, 24 h
Procedure, shortened: (§2)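 Mueller-Hinton broth microdilution (modified M07-A07), pH 7.4 (±0.2). Compounds dissolved in DMSO, tested at final 500 to 0.49 µmol/L. Inoculum in sterile water matched to 0.5 McFarland. Incubated in the dark, humid atmosphere, 35 °C, read at 24 and 48 h visually and at 540 nm. MIC taken as ≥95% growth reduction (IC95) versus control.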

[16] = system: Staphylococcus epidermidis; test: Antibacterial activity against Staphylococcus epidermidis H 6966/08 after 48 hrs by microdilution broth method; format: functional; conditions: H 6966/08, 48 h; procedure, shortened: as §2
[17] = system: Enterococcus sp.; test: Antibacterial activity against Enterococcus sp. J 14365/08 after 24 hrs by microdilution broth method; format: functional; conditions: J 14365/08, 24 h; procedure, shortened: as §2
[18] = system: Enterococcus sp.; test: Antibacterial activity against Enterococcus sp. J 14365/08 after 48 hrs by microdilution broth method; format: functional; conditions: J 14365/08, 48 h; procedure, shortened: as §2
[19] = system: Escherichia coli; test: Antibacterial activity against Escherichia coli CCM4517 after 24 hrs by microdilution broth method; format: functional; conditions: CCM4517, 24 h; procedure, shortened: as §2
[20] = system: Escherichia coli; test: Antibacterial activity against Escherichia coli CCM4517 after 48 hrs by microdilution broth method; format: functional; conditions: CCM4517, 48 h; procedure, shortened: as §2
[21] = system: Klebsiella pneumoniae; test: Antibacterial activity against Klebsiella pneumoniae D 11750/08 after 24 hrs by microdilution broth method; format: functional; conditions: D 11750/08, 24 h; procedure, shortened: as §2
[22] = system: Klebsiella pneumoniae; test: Antibacterial activity against Klebsiella pneumoniae D 11750/08 after 48 hrs by microdilution broth method; format: functional; conditions: D 11750/08, 48 h; procedure, shortened: as §2
[23] = system: Klebsiella pneumoniae; test: Antibacterial activity against ESBL-positive Klebsiella pneumoniae J 14368/08 after 24 hrs by microdilution broth method; format: functional; conditions: J 14368/08, 24 h; procedure, shortened: as §2
[24] = system: Klebsiella pneumoniae; test: Antibacterial activity against ESBL-positive Klebsiella pneumoniae J 14368/08 after 48 hrs by microdilution broth method; format: functional; conditions: J 14368/08, 48 h; procedure, shortened: as §2
[25] = system: Pseudomonas aeruginosa; test: Antibacterial activity against Pseudomonas aeruginosa CCM 1961 after 24 hrs by microdilution broth method; format: functional; conditions: CCM 1961, 24 h; procedure, shortened: as §2
[26] = system: Pseudomonas aeruginosa; test: Antibacterial activity against Pseudomonas aeruginosa CCM 1961 after 48 hrs by microdilution broth method; format: functional; conditions: CCM 1961, 48 h; procedure, shortened: as §2
[27] = system: Candida albicans; test: Antifungal activity against Candida albicans ATCC 44859 after 24 hrs by microdilution broth method; format: functional; conditions: ATCC 44859, 24 h
Procedure, shortened: (§3)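 CLSI M27-A3 broth microdilution in RPMI 1640 with glutamine, buffered to pH 7.0 with MOPS; DMSO diluent. Yeast inoculum 5 × 10^3 ± 0.2 CFU/mL. Moulds grown on Sabouraud agar 3–10 days before spore harvest, final inoculum 0.5-5 × 10^4 CFU/mL, checked in a Bürker chamber. Incubated dark, humid, 35 °C, read at 24 and 48 h visually and at 540 nm. MIC taken as ≥80% (yeasts) or ≥50% (filamentous) growth reduction versus control.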

[28] = system: Candida albicans; test: Antifungal activity against Candida albicans ATCC 44859 after 48 hrs by microdilution broth method; format: functional; conditions: ATCC 44859, 48 h; procedure, shortened: as §3
[29] = system: Candida tropicalis; test: Antifungal activity against Candida tropicalis 156 after 24 hrs by microdilution broth method; format: functional; conditions: Candida tropicalis, 156, 24 h; procedure, shortened: as §3
[30] = system: Candida tropicalis; test: Antifungal activity against Candida tropicalis 156 after 48 hrs by microdilution broth method; format: functional; conditions: Candida tropicalis, 156, 48 h; procedure, shortened: as §3
[31] = system: Pichia kudriavzevii; test: Antifungal activity against Candida krusei E28 after 24 hrs by microdilution broth method; format: functional; conditions: E28, 24 h; procedure, shortened: as §3
[32] = system: Pichia kudriavzevii; test: Antifungal activity against Candida krusei E28 after 48 hrs by microdilution broth method; format: functional; conditions: E28, 48 h; procedure, shortened: as §3
[33] = system: Nakaseomyces glabratus; test: Antifungal activity against Candida glabrata 20/I after 24 hrs by microdilution broth method; format: functional; procedure, shortened: as §3
[34] = system: Nakaseomyces glabratus; test: Antifungal activity against Candida glabrata 20/I after 48 hrs by microdilution broth method; format: functional; procedure, shortened: as §3
[35] = system: Trichosporon asahii; test: Antifungal activity against Trichosporon asahii 1188 after 24 hrs by microdilution broth method; format: functional; conditions: Trichosporon asahii, 1188, 24 h; procedure, shortened: as §3
[36] = system: Trichosporon asahii; test: Antifungal activity against Trichosporon asahii 1188 after 48 hrs by microdilution broth method; format: functional; conditions: Trichosporon asahii, 1188, 48 h; procedure, shortened: as §3
[37] = system: Aspergillus fumigatus; test: Antifungal activity against Aspergillus fumigatus 231 after 24 hrs by microdilution broth method; format: functional; conditions: Aspergillus fumigatus, 231, 24 h; procedure, shortened: as §3
[38] = system: Aspergillus fumigatus; test: Antifungal activity against Aspergillus fumigatus 231 after 48 hrs by microdilution broth method; format: functional; conditions: Aspergillus fumigatus, 231, 48 h; procedure, shortened: as §3
[39] = system: Lichtheimia corymbifera; test: Antifungal activity against Absidia corymbifera 272 after 24 hrs by microdilution broth method; format: functional; conditions: Lichtheimia corymbifera, 272, 24 h; procedure, shortened: as §3
[40] = system: Lichtheimia corymbifera; test: Antifungal activity against Absidia corymbifera 272 after 48 hrs by microdilution broth method; format: functional; conditions: Lichtheimia corymbifera, 272, 48 h; procedure, shortened: as §3
[41] = system: Trichophyton mentagrophytes; test: Antifungal activity against Trichophyton mentagrophytes 445 after 24 hrs by microdilution broth method; format: functional; conditions: Trichophyton mentagrophytes, 445, 24 h
[42] = system: Trichophyton mentagrophytes; test: Antifungal activity against Trichophyton mentagrophytes 445 after 48 hrs by microdilution broth method; format: functional; conditions: Trichophyton mentagrophytes, 445, 48 h
[43] = system: HepG2; test: Cytotoxicity against human HepG2 cells after 24 hrs […]; format: cell-based; conditions: HepG2, 24 h
[44] = Selectivity index, ratio of CI50 for human HepG2 cells to MIC100 for Mycobacterium tuberculosis H37Rv 331/88

## O=C(Nc1ccc(C(F)(F)F)cc1)c1ccc([N+](=O)[O-])cc1O
[1]
  MIC: 2 µM (≈ 0.652 µg/mL)
[2]
  MIC: 4 µM (≈ 1.3 µg/mL)
[3]
  MIC: 32 µM (≈ 10.4 µg/mL)
[4]
  MIC: 32 µM (≈ 10.4 µg/mL)
[5]
  MIC: 2 µM (≈ 0.652 µg/mL)
[6]
  MIC: 4 µM (≈ 1.3 µg/mL)
[7]
  MIC: 8 µM (≈ 2.61 µg/mL)
[8]
  MIC: 4 µM (≈ 1.3 µg/mL)
[9]
  MIC: 8 µM (≈ 2.61 µg/mL)
[10]
  MIC: 8 µM (≈ 2.61 µg/mL)
[11]
  MIC: 7.81 µM (≈ 2.55 µg/mL)
[12]
  MIC: 7.81 µM (≈ 2.55 µg/mL)
[13]
  MIC: 1.95 µM (≈ 0.636 µg/mL)
[14]
  MIC: 1.95 µM (≈ 0.636 µg/mL)
[15]
  MIC: 1.95 µM (≈ 0.636 µg/mL)
[16]
  MIC: 7.81 µM (≈ 2.55 µg/mL)
[17]
  MIC: 250 µM (≈ 81.6 µg/mL)
[18]
  MIC: 250 µM (≈ 81.6 µg/mL)
[19]
  MIC: 500 µM (≈ 163 µg/mL)
[20]
  MIC: 500 µM (≈ 163 µg/mL)
[21]
  MIC: 500 µM (≈ 163 µg/mL)
[22]
  MIC: 500 µM (≈ 163 µg/mL)
[23]
  MIC: 500 µM (≈ 163 µg/mL)
[24]
  MIC: 500 µM (≈ 163 µg/mL)
[25]
  MIC: > 500 µM
[26]
  MIC: > 500 µM
[27]
  MIC: 250 µM (≈ 81.6 µg/mL)
[28]
  MIC: 250 µM (≈ 81.6 µg/mL)
[29]
  MIC: 250 µM (≈ 81.6 µg/mL)
[30]
  MIC: 250 µM (≈ 81.6 µg/mL)
[31]
  MIC: 62.5 µM (≈ 20.4 µg/mL)
[32]
  MIC: 125 µM (≈ 40.8 µg/mL)
[33]
  MIC: 125 µM (≈ 40.8 µg/mL)
[34]
  MIC: 250 µM (≈ 81.6 µg/mL)
[35]
  MIC: 31.2 µM (≈ 10.2 µg/mL)
[36]
  MIC: 31.2 µM (≈ 10.2 µg/mL)
[37]
  MIC: 31.2 µM (≈ 10.2 µg/mL)
[38]
  MIC: 31.2 µM (≈ 10.2 µg/mL)
[39]
  MIC: 31.2 µM (≈ 10.2 µg/mL)
[40]
  MIC: 62.5 µM (≈ 20.4 µg/mL)
[41]
  MIC: 62.5 µM (≈ 20.4 µg/mL)
[42]
  MIC: 125 µM (≈ 40.8 µg/mL)
[43]
  IC50: 1.2 µM
[44]
  Selectivity Index: 0.3
